ChEMBL document CHEMBL2311425, “Histone deacetylase (HDAC) inhibitors with a novel connecting unit linker region reveal a selectivity profile for HDAC4 and HDAC5 with improved activity against chemoresistant cancer cells” (J Med Chem, 2013)

Legend:
[1] = tested on: CAL-27; experiment: Cytotoxicity against cisplatin sensitive human CAL27 cells after 72 hrs by MTT assay; type: functional, cell-based; conditions: CAL-27, 72 h
[2] = molecular target: T1, Protein deacetylase HDAC6 (Homo sapiens, UniProt Q9UBN7); experiment: Inhibition of human HDAC6 by fluorescence assay
T1 sequence (Q9UBN7 whole entry): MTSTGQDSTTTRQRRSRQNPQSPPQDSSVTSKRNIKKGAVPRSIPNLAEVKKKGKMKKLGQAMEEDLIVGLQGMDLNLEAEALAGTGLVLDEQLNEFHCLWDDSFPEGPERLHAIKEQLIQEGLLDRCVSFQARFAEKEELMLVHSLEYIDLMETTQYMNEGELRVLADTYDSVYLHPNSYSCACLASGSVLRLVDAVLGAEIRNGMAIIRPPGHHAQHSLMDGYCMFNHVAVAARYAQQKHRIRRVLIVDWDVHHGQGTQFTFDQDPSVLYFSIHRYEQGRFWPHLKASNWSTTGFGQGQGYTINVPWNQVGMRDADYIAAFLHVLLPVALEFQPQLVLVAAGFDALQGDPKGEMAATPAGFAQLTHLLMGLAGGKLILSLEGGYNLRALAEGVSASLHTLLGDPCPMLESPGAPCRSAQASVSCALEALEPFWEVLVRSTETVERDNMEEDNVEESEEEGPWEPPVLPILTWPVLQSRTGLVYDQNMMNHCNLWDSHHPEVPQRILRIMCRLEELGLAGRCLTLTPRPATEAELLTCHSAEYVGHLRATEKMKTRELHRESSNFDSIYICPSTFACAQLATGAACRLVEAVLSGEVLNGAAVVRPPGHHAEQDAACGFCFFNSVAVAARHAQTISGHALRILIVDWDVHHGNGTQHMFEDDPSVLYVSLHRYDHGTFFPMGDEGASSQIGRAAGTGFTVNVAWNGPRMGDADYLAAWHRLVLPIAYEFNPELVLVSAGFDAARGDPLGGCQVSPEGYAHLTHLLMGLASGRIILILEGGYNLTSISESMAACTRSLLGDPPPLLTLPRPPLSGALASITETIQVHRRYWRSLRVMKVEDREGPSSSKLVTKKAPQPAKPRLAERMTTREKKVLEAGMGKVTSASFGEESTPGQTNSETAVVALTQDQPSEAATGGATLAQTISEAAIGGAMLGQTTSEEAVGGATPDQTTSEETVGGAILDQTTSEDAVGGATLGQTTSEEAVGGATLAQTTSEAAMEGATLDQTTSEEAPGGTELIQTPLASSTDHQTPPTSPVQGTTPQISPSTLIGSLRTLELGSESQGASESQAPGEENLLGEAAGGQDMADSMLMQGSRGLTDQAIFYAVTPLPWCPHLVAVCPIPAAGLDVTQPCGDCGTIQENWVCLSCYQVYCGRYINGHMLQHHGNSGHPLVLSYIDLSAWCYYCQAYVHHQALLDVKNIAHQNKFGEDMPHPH

[3] = tested on: A2780; experiment: Cytotoxicity against human A2780 cells after 72 hrs by MTT assay; type: functional, cell-based; conditions: A2780, 72 h
[4] = tested on: MDA-MB-231; experiment: Cytotoxicity against cisplatin resistant human MDA-MB-231 cells after 72 hrs by MTT assay; type: functional, cell-based; conditions: MDA-MB-231, 72 h
[5] = tested on: KYSE-510; experiment: Cytotoxicity against cisplatin sensitive human KYSE-510 cells after 72 hrs by MTT assay; type: functional, cell-based; conditions: KYSE-510, 72 h
[6] = tested on: CAL-27; experiment: Cytotoxicity against cisplatin resistant human CAL27 cells after 72 hrs by MTT assay; type: functional, cell-based; conditions: CAL-27, 72 h
[7] = molecular target: Histone deacetylase; experiment: Inhibition of HDAC in human A2780 cells after 18 hrs by fluorescence assay; type: cell-based
[8] = tested on: KYSE-510; experiment: Cytotoxicity against cisplatin resistant human KYSE-510 cells after 72 hrs by MTT assay; type: functional, cell-based; conditions: KYSE-510, 72 h
[9] = molecular target: Histone deacetylase; experiment: Inhibition of HDAC in cisplatin resistant human CAL27 cells after 18 hrs by fluorescence assay; type: cell-based; conditions: cal-27
[10] = molecular target: Histone deacetylase; experiment: Inhibition of HDAC in cisplatin sensitive human MDA-MB-231 cells after 18 hrs by fluorescence assay; type: cell-based
[11] = molecular target: Histone deacetylase; experiment: Inhibition of HDAC in cisplatin resistant human KYSE-510 cells after 18 hrs by fluorescence assay; type: cell-based
[12] = molecular target: T2, Histone deacetylase 11 (Homo sapiens, UniProt Q96DB2); experiment: Inhibition of human HDAC11 by fluorescence assay
T2 sequence (Q96DB2 whole entry): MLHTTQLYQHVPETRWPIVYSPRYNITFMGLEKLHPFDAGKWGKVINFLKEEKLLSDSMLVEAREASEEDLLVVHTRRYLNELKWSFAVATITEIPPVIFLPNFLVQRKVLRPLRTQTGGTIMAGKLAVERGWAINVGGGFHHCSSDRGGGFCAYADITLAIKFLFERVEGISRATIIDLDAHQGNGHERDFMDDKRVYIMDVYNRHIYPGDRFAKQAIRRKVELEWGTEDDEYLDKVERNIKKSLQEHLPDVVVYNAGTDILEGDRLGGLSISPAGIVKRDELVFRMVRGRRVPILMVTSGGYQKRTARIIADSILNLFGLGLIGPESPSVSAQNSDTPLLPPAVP

[13] = molecular target: Histone deacetylase 4 (Homo sapiens, UniProt P56524); experiment: Inhibition of human HDAC4 by fluorescence assay
[14] = molecular target: Histone deacetylase; experiment: Inhibition of HDAC in cisplatin resistant human MDA-MB-231 cells after 18 hrs by fluorescence assay; type: cell-based
[15] = molecular target: Histone deacetylase 1 (Homo sapiens, UniProt Q13547); experiment: Inhibition of human HDAC1 by fluorescence assay
[16] = molecular target: T3, Histone deacetylase 8 (Homo sapiens, UniProt Q9BY41); experiment: Inhibition of human HDAC8 by fluorescence assay
T3 sequence (Q9BY41 whole entry): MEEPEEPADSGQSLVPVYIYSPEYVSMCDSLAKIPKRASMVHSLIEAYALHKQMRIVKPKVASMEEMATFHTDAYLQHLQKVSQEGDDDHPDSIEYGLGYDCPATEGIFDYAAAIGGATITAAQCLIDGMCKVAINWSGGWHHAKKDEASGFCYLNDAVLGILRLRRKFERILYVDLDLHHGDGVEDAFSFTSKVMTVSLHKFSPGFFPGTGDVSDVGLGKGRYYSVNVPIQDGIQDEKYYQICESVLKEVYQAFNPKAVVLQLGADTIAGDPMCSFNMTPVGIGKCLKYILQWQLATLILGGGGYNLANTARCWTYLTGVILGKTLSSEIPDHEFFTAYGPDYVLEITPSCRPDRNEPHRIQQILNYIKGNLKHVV

[17] = tested on: MDA-MB-231; experiment: Cytotoxicity against cisplatin sensitive human MDA-MB-231 cells after 72 hrs by MTT assay; type: functional, cell-based; conditions: MDA-MB-231, 72 h
How it was run: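 MDA-MB-231 (parental), 10 000 cells/well, in DMEM with 15% FCS at 37 °C, 5% CO2. Compounds added 24 h after seeding for 72 h. MTT (5 mg/mL in PBS) was added, formazan dissolved in DMSO, absorbance read at 544 and 690 nm. IC50 from four-parameter logistic fit of ≥3 experiments in triplicate.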

[18] = molecular target: Histone deacetylase; experiment: Inhibition of HDAC in cisplatin resistant human A2780 cells after 18 hrs by fluorescence assay; type: cell-based
[19] = molecular target: Histone deacetylase 5 (Homo sapiens, UniProt Q9UQL6); experiment: Inhibition of human HDAC5 by fluorescence assay
[20] = tested on: A2780 CisR (Homo sapiens); experiment: cells; conditions: 72 h
[21] = molecular target: Histone deacetylase; experiment: Inhibition of HDAC in cisplatin sensitive human KYSE-510 cells after 18 hrs by fluorescence assay; type: cell-based
[22] = molecular target: Histone deacetylase; experiment: Inhibition of HDAC in cisplatin sensitive human CAL27 cells after 18 hrs by fluorescence assay; type: cell-based; conditions: cal-27
[23] = molecular target: Histone deacetylase 2 (Homo sapiens, UniProt Q92769); experiment: Inhibition of human HDAC2 by fluorescence assay
Chain of Histone deacetylase 2 (Q92769 whole entry): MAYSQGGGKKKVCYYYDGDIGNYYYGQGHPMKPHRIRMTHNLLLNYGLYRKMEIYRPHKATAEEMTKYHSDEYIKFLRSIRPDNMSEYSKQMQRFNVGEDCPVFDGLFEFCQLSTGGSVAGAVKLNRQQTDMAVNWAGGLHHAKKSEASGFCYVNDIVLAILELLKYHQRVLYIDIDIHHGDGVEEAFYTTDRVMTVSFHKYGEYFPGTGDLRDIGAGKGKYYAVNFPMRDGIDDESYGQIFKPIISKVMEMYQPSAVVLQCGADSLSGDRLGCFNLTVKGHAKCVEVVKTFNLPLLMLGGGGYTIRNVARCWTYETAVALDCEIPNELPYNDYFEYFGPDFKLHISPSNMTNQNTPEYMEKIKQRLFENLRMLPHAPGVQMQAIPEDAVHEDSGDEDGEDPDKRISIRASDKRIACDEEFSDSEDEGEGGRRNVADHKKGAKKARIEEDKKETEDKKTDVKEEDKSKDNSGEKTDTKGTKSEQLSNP

Chain of Histone deacetylase 5 (Q9UQL6 whole entry): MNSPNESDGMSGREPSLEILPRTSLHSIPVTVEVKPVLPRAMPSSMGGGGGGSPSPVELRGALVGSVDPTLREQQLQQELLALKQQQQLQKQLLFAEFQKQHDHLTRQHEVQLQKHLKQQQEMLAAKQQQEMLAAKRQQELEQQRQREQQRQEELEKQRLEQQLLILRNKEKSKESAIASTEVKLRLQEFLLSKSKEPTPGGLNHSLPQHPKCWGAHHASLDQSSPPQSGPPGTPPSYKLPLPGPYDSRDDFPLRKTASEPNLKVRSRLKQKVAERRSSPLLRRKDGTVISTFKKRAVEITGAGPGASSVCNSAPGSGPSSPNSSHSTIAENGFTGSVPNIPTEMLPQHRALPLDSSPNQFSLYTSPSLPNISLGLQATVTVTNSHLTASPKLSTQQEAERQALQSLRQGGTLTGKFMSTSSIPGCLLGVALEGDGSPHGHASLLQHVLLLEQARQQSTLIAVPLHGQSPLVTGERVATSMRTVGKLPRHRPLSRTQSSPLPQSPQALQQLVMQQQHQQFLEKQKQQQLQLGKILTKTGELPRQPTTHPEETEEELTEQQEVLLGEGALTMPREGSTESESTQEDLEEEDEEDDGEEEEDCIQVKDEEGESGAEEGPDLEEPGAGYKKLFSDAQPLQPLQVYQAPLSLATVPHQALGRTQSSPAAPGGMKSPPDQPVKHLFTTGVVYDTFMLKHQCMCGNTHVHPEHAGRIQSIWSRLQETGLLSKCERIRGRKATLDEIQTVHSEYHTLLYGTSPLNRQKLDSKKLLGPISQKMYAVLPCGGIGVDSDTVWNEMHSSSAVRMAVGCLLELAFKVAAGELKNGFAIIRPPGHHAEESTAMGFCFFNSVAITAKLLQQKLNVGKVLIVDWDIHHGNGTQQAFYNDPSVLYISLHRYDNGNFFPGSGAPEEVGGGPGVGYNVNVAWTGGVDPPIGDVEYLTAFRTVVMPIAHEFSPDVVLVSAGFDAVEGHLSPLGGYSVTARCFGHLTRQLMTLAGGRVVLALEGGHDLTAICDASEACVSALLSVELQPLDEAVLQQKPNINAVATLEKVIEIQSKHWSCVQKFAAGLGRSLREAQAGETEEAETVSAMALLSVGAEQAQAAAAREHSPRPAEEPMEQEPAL
Chain of Histone deacetylase 1 (Q13547 whole entry): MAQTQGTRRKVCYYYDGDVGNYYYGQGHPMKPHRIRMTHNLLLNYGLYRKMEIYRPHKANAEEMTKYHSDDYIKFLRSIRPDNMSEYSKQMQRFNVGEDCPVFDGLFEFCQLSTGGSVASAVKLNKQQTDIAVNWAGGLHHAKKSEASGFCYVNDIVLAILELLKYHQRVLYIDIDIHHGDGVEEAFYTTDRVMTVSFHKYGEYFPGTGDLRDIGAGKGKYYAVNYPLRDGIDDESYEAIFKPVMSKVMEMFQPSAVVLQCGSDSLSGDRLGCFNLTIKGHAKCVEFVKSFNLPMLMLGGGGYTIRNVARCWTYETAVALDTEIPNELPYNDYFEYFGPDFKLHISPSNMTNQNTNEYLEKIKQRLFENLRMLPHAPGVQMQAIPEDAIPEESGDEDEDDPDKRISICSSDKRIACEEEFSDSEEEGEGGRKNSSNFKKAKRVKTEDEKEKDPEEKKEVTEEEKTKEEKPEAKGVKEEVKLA
Chain of Histone deacetylase 4 (P56524 whole entry): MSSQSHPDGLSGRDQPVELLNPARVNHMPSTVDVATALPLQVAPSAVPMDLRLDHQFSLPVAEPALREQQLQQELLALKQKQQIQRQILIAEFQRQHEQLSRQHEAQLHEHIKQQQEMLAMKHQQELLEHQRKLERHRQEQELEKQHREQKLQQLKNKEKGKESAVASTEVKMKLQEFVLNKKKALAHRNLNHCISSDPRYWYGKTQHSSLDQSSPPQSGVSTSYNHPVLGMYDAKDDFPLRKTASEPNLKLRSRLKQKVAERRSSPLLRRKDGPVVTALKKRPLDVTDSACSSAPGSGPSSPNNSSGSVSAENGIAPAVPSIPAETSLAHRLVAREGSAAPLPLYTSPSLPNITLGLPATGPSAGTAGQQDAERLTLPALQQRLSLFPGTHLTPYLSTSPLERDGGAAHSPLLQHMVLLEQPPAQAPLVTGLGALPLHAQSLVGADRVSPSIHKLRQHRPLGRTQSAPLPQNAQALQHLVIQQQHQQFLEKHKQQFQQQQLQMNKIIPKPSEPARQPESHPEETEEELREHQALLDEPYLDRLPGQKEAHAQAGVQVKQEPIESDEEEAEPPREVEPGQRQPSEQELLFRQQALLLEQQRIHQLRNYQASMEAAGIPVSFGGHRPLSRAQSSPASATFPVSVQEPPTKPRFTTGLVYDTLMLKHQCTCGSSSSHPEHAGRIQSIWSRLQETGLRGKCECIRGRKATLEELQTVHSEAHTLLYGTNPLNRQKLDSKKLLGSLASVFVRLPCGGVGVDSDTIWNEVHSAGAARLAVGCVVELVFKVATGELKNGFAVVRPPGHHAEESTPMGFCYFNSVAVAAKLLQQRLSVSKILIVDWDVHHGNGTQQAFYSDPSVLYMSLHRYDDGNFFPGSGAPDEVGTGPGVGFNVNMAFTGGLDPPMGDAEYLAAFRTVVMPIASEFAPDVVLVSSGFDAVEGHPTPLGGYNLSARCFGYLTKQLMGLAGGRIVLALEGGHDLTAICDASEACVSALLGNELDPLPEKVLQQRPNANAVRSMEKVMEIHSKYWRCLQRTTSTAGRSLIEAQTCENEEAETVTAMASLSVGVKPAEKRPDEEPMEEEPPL

| Structure (SMILES) | IC50 [1] [µM] | IC50 [2] [µM] | IC50 [3] [µM] | IC50 [4] [µM] | IC50 [5] [µM] | IC50 [6] [µM] | IC50 [7] [µM] | IC50 [8] [µM] | IC50 [9] [µM] | IC50 [10] [µM] | IC50 [11] [µM] | IC50 [12] [µM] | IC50 [13] [µM] | IC50 [14] [µM] | IC50 [15] [µM] | IC50 [16] [µM] | IC50 [17] [µM] | IC50 [18] [µM] | IC50 [19] [µM] | IC50 [20] [µM] | also measured |
| --- | --- | --- | --- | --- | --- | --- | --- | --- | --- | --- | --- | --- | --- | --- | --- | --- | --- | --- | --- | --- | --- |
| Cc1cccc(C(=O)NOCCCCCC(=O)NO)c1 | 2.97 | 0.0269 | 2.1 | 3.81 | 8.19 | 3.72 | 1.58 | 8.21 | 0.88 | 1.41 | 1.13 | 2.14 | 0.0163 | 1.28 | 0.341 | 1.04 | 2.79 | 0.9 | 0.00231 | 2.25 | IC50 [21]: 2.62 µM; IC50 [22]: 1 µM; IC50 [23]: 1.39 µM |
| Cc1ccc(C(=O)NOCCCCCC(=O)NO)cc1C | 2.9 | 0.0181 | 1.54 | 3.77 | 10 | 4.31 | 1.61 | 9.46 | 0.91 | 1.57 | 1.1 | 0.997 | 0.0826 | 1.66 | 0.32 | 0.833 | 2.77 | 0.88 | 0.0334 | 1.78 | IC50 [21]: 2.82 µM; IC50 [22]: 1.1 µM; IC50 [23]: 0.944 µM |
